From ChEMBL document CHEMBL1275382, “Synthesis and SAR studies of chiral non-racemic dexoxadrol analogues as uncompetitive NMDA receptor antagonists” (Bioorg Med Chem, 2010)

Key:
[1] = Binding affinity to sigma2 receptor
In short: (§1)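 Radioligand competition binding with at least six test-compound concentrations, each run in triplicate. Incubations were stopped by rapid filtration through filters presoaked 2 h in 0.5% aqueous polyethylenimine, and bound radioactivity was counted by solid scintillation. IC50 came from non-linear regression and Ki from the Cheng–Prusoff equation. Values are mean ± SEM of three independent experiments.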

[2] = biological target: Sigma non-opioid intracellular receptor 1 (Homo sapiens, UniProt Q99720); assay: Binding affinity to sigma1 receptor; in short: as §1
Sigma non-opioid intracellular receptor 1, sequence (Q99720 whole entry): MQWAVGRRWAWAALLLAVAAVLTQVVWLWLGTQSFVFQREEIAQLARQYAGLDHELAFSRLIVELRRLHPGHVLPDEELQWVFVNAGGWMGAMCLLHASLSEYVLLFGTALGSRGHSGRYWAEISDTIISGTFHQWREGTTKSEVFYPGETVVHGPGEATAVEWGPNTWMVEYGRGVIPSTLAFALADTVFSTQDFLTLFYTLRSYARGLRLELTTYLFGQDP

[3] = Binding affinity to NMDA receptor ifenprodil binding site; in short: as §1

For FC1CCNC(C2COC(c3ccccc3)(c3ccccc3)O2)C1 (racemic), the Ki [1] was > 1 µM, the Ki [2] was > 0.8 µM and the Ki [3] was > 1 µM.
With FC1(F)CCNC(C2COC(c3ccccc3)(c3ccccc3)O2)C1 (racemic) the Ki [1] was > 1 µM, the Ki [2] was > 0.8 µM and the Ki [3] was > 1 µM.
In the case of OC1CCNC(C2COC(c3ccccc3)(c3ccccc3)O2)C1 (racemic), the Ki [1] is reported as > 1 µM, the Ki [2] is reported as > 0.8 µM and the Ki [3] is reported as > 1 µM.
With c1ccc(C2(c3ccccc3)OCC(C3CCCCN3)O2)cc1 (racemic) [DIOXADROL] the Ki [1] was > 1 µM, the Ki [2] was > 0.8 µM and the Ki [3] was > 1 µM.
With O=C1CCNC(C2COC(c3ccccc3)(c3ccccc3)O2)C1 (racemic) the Ki [1] was > 1 µM, the Ki [2] was > 0.8 µM and the Ki [3] was > 1 µM.
